Values belong to the substance of their own block, whether it stands above or below them.
How the values were obtained:
RbAp48 [1] = experiment: Binding of MBD3 N-terminal peptide to RbAp48; details: data not shown
RbAp48 [2] = details: RbAp48 expressed in a reticulocyte lysate; cited from earlier work
[3] = test system: RbAp48 mutants (E126A/E179A; E231A/D248A/N277A/E319A); experiment: Pulldown of in vitro translated 35S-labeled mutant RbAp48 by biotinylated FOG-1-; format: binding
How it was run: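 ³⁵S-labeled RbAp48 mutants made by coupled in vitro transcription/translation in rabbit reticulocyte lysate. About 10 μg biotinylated FOG-1-(1–15) on high-capacity streptavidin beads, in Tris pH 7.4, 300 mm NaCl, 0.5% IGEPAL and EDTA-free protease inhibitor. Lysate (15 μl, plus 45 μl ³⁵S-MTA-1 where stated) with 250 μl beads, 1 h, 4 °C. Bare-bead control; 10% input. Five washes; SDS-PAGE and autoradiography.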

binding to RbAp48 (RbAp48 [1]): does not bind measurably
Substance: MERKRWECPALPQGW [N-terminal peptide derived from MBD3]

Substance: FOG-1-(1–15): chemically synthesized peptide, the 15 N-terminal amino acids of FOG-1
interaction with RbAp48 in GST pulldown assays (RbAp48 [2]): can interact
pulldown of E126A/E179A mutant RbAp48 in the presence of MTA-1 ([3]; 45 μl lysate with 35S-labeled MTA-1 added, Fig. 5B lane 10): could be recruited

Substance: biotinylated FOG-1-(1–15): FOG-1-(1–15) peptide bearing an N-terminal biotin tag, immobilized on streptavidin
pulldown of quadruple-point mutant RbAp48 (Glu-231, Asp-248, Asn-277, Glu-319) ([3]; biotinylated peptide on streptavidin beads, Fig. 5A): disrupts binding

Reference: PMC3020727 (The Journal of Biological Chemistry, 2010)
